What was measured:
SMMC-7721 [1] = experiment: Induction of apoptosis in human SMMC7721 cells assessed as early apoptotic cells at 8 uM after 48 hrs by Annexin-V/PI-staining based flow cytometry (reference value: 1.25%); format: functional
HL-60 = experiment: Antiproliferative activity against human HL60 cells assessed as growth inhibition incubated up to 4 days by MTS assay; format: functional, cell-based; conditions: HL-60, 96 h
Method in brief: (§1)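 Five human tumour cell lines were assayed by MTS. IC50 is the compound concentration that cuts optical density of treated cells by 50% relative to untreated cells. Mean of three independent determinations.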

SMMC-7721 [2] = experiment: Induction of cell cycle arrest in human SMMC7721 cells assessed as accumulation at G2/M phase at 2 uM after 24 hrs by propidium iodide staining based flow cytometric analysis (reference value: 6.70 +/- 0.63%); format: functional
SMMC-7721 [3] = experiment: Induction of apoptosis in human SMMC7721 cells assessed as early apoptotic cells at 2 uM after 48 hrs by Annexin-V/PI-staining based flow cytometry (reference value: 1.25%); format: functional
SMMC-7721 [4] = experiment: Induction of apoptosis in human SMMC7721 cells assessed as necrotic cells at 2 uM after 48 hrs by Annexin-V/PI-staining based flow cytometry (reference value: 1.24%); format: functional
SMMC-7721 [5] = experiment: Induction of cell cycle arrest in human SMMC7721 cells assessed as accumulation at sub-G1 phase at 8 uM after 24 hrs by propidium iodide staining based flow cytometric analysis (reference value: 3.173 +/- 0.26%); format: functional
SMMC-7721 [6] = experiment: Induction of apoptosis in human SMMC7721 cells assessed as viable cells at 2 uM after 48 hrs by Annexin-V/PI-staining based flow cytometry (reference value: 96.9%); format: functional; conditions: SMMC-7721, 48 h, read-out: Activity
MCF7 = experiment: Antiproliferative activity against human MCF7 cells assessed as growth inhibition incubated up to 4 days by MTS assay; format: functional, cell-based; conditions: MCF7, 96 h; method in brief: as §1
SMMC-7721 [7] = experiment: Induction of cell cycle arrest in human SMMC7721 cells assessed as accumulation at G2/M phase at 4 uM after 24 hrs by propidium iodide staining based flow cytometric analysis (reference value: 6.70 +/- 0.63%); format: functional
SMMC-7721 [8] = experiment: Induction of apoptosis in human SMMC7721 cells assessed as early apoptotic cells at 4 uM after 48 hrs by Annexin-V/PI-staining based flow cytometry (reference value: 1.25%); format: functional
SMMC-7721 [9] = experiment: Induction of apoptosis in human SMMC7721 cells assessed as viable cells at 4 uM after 48 hrs by Annexin-V/PI-staining based flow cytometry (reference value: 96.9%); format: functional; conditions: SMMC-7721, 48 h, read-out: Activity
A549 = experiment: Antiproliferative activity against human A549 cells assessed as growth inhibition incubated up to 4 days by MTS assay; format: functional, cell-based; conditions: A549, 96 h; method in brief: as §1
SMMC-7721 [10] = experiment: Induction of apoptosis in human SMMC7721 cells assessed as necrotic cells at 4 uM after 48 hrs by Annexin-V/PI-staining based flow cytometry (reference value: 1.24%); format: functional
SMMC-7721 [11] = experiment: Induction of apoptosis in human SMMC7721 cells assessed as late apoptotic cells at 2 uM after 48 hrs by Annexin-V/PI-staining based flow cytometry (reference value: 0.649%); format: functional
SMMC-7721 [12] = experiment: Induction of cell cycle arrest in human SMMC7721 cells assessed as accumulation at S phase at 4 uM after 24 hrs by propidium iodide staining based flow cytometric analysis (reference value: 23.26 +/- 0.57%); format: functional
SMMC-7721 [13] = experiment: Induction of cell cycle arrest in human SMMC7721 cells assessed as accumulation at S phase at 8 uM after 24 hrs by propidium iodide staining based flow cytometric analysis (reference value: 23.26 +/- 0.57%); format: functional
SMMC-7721 [14] = experiment: Induction of apoptosis in human SMMC7721 cells assessed as necrotic cells at 8 uM after 48 hrs by Annexin-V/PI-staining based flow cytometry (reference value: 1.24%); format: functional
SW480 = experiment: Antiproliferative activity against human SW480 cells assessed as growth inhibition incubated up to 4 days by MTS assay; format: functional, cell-based; conditions: SW480, 96 h; method in brief: as §1
SMMC-7721 [15] = experiment: Induction of apoptosis in human SMMC7721 cells assessed as late apoptotic cells at 4 uM after 48 hrs by Annexin-V/PI-staining based flow cytometry (reference value: 0.649%); format: functional
SMMC-7721 [16] = experiment: Induction of cell cycle arrest in human SMMC7721 cells assessed as accumulation at S phase at 2 uM after 24 hrs by propidium iodide staining based flow cytometric analysis (reference value: 23.26 +/- 0.57%); format: functional
SMMC-7721 [17] = experiment: Induction of cell cycle arrest in human SMMC7721 cells assessed as accumulation at G0/G1 phase at 2 uM after 24 hrs by propidium iodide staining based flow cytometric analysis (reference value: 63.71 +/- 0.31%); format: functional
SMMC-7721 [18] = experiment: Induction of cell cycle arrest in human SMMC7721 cells assessed as accumulation at sub-G1 phase at 4 uM after 24 hrs by propidium iodide staining based flow cytometric analysis (reference value: 3.173 +/- 0.26%); format: functional
SMMC-7721 [19] = experiment: Induction of cell cycle arrest in human SMMC7721 cells assessed as accumulation at G2/M phase at 8 uM after 24 hrs by propidium iodide staining based flow cytometric analysis (reference value: 6.70 +/- 0.63%); format: functional
SMMC-7721 [20] = experiment: Induction of apoptosis in human SMMC7721 cells assessed as late apoptotic cells at 8 uM after 48 hrs by Annexin-V/PI-staining based flow cytometry (reference value: 0.649%); format: functional
SMMC-7721 [21] = experiment: Induction of cell cycle arrest in human SMMC7721 cells assessed as accumulation at G0/G1 phase at 8 uM after 24 hrs by propidium iodide staining based flow cytometric analysis (reference value: 63.71 +/- 0.31%); format: functional
SMMC-7721 [22] = experiment: Induction of apoptosis in human SMMC7721 cells assessed as viable cells at 8 uM after 48 hrs by Annexin-V/PI-staining based flow cytometry (reference value: 96.9%); format: functional; conditions: SMMC-7721, 48 h, read-out: Activity
SMMC-7721 [23] = experiment: Antiproliferative activity against human SMMC7721 cells assessed as growth inhibition incubated up to 4 days by MTS assay; format: functional, cell-based; conditions: SMMC-7721, 96 h; method in brief: as §1
SMMC-7721 [24] = experiment: Induction of cell cycle arrest in human SMMC7721 cells assessed as accumulation at G0/G1 phase at 4 uM after 24 hrs by propidium iodide staining based flow cytometric analysis (reference value: 63.71 +/- 0.31%); format: functional
SMMC-7721 [25] = experiment: Induction of cell cycle arrest in human SMMC7721 cells assessed as accumulation at sub-G1 phase at 2 uM after 24 hrs by propidium iodide staining based flow cytometric analysis (reference value: 3.173 +/- 0.26%); format: functional

Cc1cc2c(cc1C)[n+](CC(=O)c1ccc3ccccc3c1)cn2C(c1ccccc1)c1cc2ccccc2oc1=O.[Br-] (centres undefined)
Activity (SMMC-7721 [1]): 25.6%
IC50 (HL-60): 2070 nM
Activity (SMMC-7721 [2]): 6.92%
Activity (SMMC-7721 [3]): 1.3%
Activity (SMMC-7721 [4]): 1.58%
Activity (SMMC-7721 [5]): 2.54%
viability at 2 µM (SMMC-7721 [6]): 96.4%
IC50 (MCF7): 2040 nM
Activity (SMMC-7721 [7]): 7.59%
Activity (SMMC-7721 [8]): 4.82%
viability at 4 µM (SMMC-7721 [9]): 93.2%
IC50 (A549): 4510 nM
Activity (SMMC-7721 [10]): 0.541%
Activity (SMMC-7721 [11]): 0.698%
Activity (SMMC-7721 [12]): 22.47%
Activity (SMMC-7721 [13]): 16.42%
Activity (SMMC-7721 [14]): 2.27%
IC50 (SW480): 2320 nM
Activity (SMMC-7721 [15]): 1.39%
Activity (SMMC-7721 [16]): 21.82%
Activity (SMMC-7721 [17]): 65.02%
Activity (SMMC-7721 [18]): 5.16%
Activity (SMMC-7721 [19]): 9.68%
Activity (SMMC-7721 [20]): 11.2%
Activity (SMMC-7721 [21]): 70.88%
viability at 8 µM (SMMC-7721 [22]): 60.9%
IC50 (SMMC-7721 [23]): 3770 nM
Activity (SMMC-7721 [24]): 67.69%
Activity (SMMC-7721 [25]): 3.25%

Source: ChEMBL document CHEMBL4610035, “Synthesis and biological evaluation of novel 3-benzylcoumarin-imidazolium salts” (Bioorg Med Chem Lett, 2020)
